Screening results from PubChem.
In the library only some 3.8% were active in any assay of this set; here they are far more common.
KCNK3 inh – human KCNK3 channel inhibition, primary screen; O14649; CHO-KCNK3 thallium flux, FluxOR fluorescence; hits give low values; B-score at 10 µM; hit rate 0.84% among 340,000;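 active = B-score under library mean minus 4 SD, starting fluorescence ratio at most library mean plus 5 SD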;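 also: more negative B-score means stronger inhibition of thallium flux through KCNK3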
Target sequence (O14649 whole entry, looked up): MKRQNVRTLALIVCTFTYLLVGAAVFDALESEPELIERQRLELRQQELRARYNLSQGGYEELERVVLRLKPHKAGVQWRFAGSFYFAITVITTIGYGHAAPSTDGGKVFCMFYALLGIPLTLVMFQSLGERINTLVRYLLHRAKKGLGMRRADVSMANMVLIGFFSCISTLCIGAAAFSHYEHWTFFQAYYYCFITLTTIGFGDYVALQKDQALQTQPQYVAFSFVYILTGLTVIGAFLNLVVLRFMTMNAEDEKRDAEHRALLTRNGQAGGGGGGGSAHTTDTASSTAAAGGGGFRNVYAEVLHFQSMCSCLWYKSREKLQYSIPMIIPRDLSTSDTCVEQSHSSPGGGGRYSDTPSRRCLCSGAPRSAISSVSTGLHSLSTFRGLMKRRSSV
Kir21 inh – blocks the mouse Kir2.1 inward-rectifier potassium channel; P35561; HEK293-Kir2.1, FluxOR thallium flux fluorescence; hits give low values; B-score at 10 µM; hit rate 0.85% among 310,000;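 active = fluorescence ratio B-score at or below minus 3 SD of library scores, with starting-brightness B-score within 2 SD, cut at about -4.2 in these data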;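 also: channel flux triggered by added potassium and thallium sulfate stimulus; B-score of peak minus minimum fluorescence over baseline after thallium stimulus; more negative B-score means stronger Kir2.1 block with less thallium influx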
KCNK9 block – blocks the human KCNK9 two-pore domain potassium channel | Q9NPC2 | B-score at 10 µM | HEK293 KCNK9, FluxOR thallium flux fluorescence; hits give low values | hit rate 1.2% among 310,000 | AID 488922;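 active = ratio B-score over 3 SD below the library mean, with starting fluorescence within 5 SD of its mean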;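 also: negative B-score means less thallium flux so channel inhibition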
Target sequence (Q9NPC2 whole entry, looked up, the tested form may be a part): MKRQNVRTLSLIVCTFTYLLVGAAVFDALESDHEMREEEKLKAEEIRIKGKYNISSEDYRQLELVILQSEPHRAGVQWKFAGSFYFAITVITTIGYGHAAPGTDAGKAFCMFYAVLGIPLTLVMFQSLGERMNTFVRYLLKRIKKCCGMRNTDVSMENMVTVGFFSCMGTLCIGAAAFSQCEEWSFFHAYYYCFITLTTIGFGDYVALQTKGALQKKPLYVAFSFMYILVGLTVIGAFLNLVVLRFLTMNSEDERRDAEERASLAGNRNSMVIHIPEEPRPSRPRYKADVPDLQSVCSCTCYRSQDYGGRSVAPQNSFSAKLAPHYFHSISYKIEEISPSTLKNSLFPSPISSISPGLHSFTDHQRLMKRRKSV
KCNQ1 pot – human KCNQ1 channel potentiation or activation; P51787; CHO-K1 KCNQ1, thallium flux FluxOR fluorescence; hits give high values; B-score at 10 µM; hit rate 0.35% among 310,000;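 active = fluorescence ratio B-score, a plate-corrected score, at least three library SD, with initial intensity B-score within 5 SD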
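Assay system: stable KCNQ1 CHO-K1 line; medium: assay buffer, equal DMSO in all wells; timing: 90 min dye loading and 20 min compound exposure, both at room temperature; technique: kinetic FluxOR thallium fluorescence, 10-s 1-Hz baseline, 110-s post-stimulus read; read-out basis: B score of baseline-normalized fluorescence ratio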
hERG rescue – hERG (human) protection from proarrhythmic block. Q12809. CHO-hERG, FluxOR thallium flux, dofetilide IC70 present. activation (rescue from dofetilide block), less the hit threshold, % at 10 µM. hit rate 0.51% among 310,000. AID 1511;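 active = activation above the mean of controls blocked by dofetilide plus 5 SD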;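 also: thallium influx through hERG after potassium depolarization seen as dye fluorescence rise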
KCNQ1 inh – inhibitors of human KCNQ1 potassium channel; P51787; AID 2642; CHO-K1 KCNQ1, FluxOR thallium flux fluorescence; hits give high values; B-score at 10 µM; hit rate 1.3% among 310,000;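 active = compounds whose thallium flux B-score, printed positive for inhibition, exceeds three library SD while starting fluorescence stays within three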;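 also: channel opened by potassium depolarization with thallium stimulus after 20 min compound exposure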
KCNK9 block conf – human KCNK9 inhibitor confirmation; AID 492992; inhibition, % at 10 µM; shares compounds with KCNK9 block; hit rate 43% among 4,900; HEK293 KCNK9 cells, FluxOR thallium flux fluorescence;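 active = thallium signal inhibited by more than 5 SD of the compound-free buffer control wells, on both duplicate plates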
Kir21 sel – selectivity of KCNK9 modulators against mouse Kir2.1; inhibition, % at 10 µM; shares compounds with KCNK9 block; hit rate 4% among 4,900; Kir2.1 cells, FluxOR thallium flux fluorescence;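 active = thallium signal drop more than 5 SD beyond the mean of the no-compound control wells, seen in both duplicate plates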;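 also: signal is fluorescence rise after thallium addition divided by baseline fluorescence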
HEK293 Tl ctr – second check of KCNK9 modulator effects in non-induced HEK293 cells | shares compounds with KCNK9 block | FluxOR thallium flux | inhibition, % at 10 µM | hit rate 40% among 4,900 | AID 492997;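 active = thallium signal drop beyond 5 SD of the untreated control mean, on both duplicate plates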
Of the large screens only hits and unclear results are named; the others gave an inactive call (follow-up assays come after a bar, where shown).

COC(=O)c1ccc(COc2ccccc2/C=C(\C#N)C(=O)Nc2c(C)cc(C)cc2C)cc1	KCNK9 block -16 | KCNK9 block conf 78% | Kir21 sel inactive | HEK293 Tl ctr 28%
CC(C)C[C@H](NC(=O)c1nc[nH]c1C(=O)NCC(=O)OCc1ccccc1)C(=O)OCc1ccccc1	none | KCNK9 block conf inactive | Kir21 sel inactive | HEK293 Tl ctr inactive
Cc1cc(C(=O)Cn2nc(C(=O)O)c3ccccc3c2=O)c(C)n1-c1cccc(C(F)(F)F)c1	none | KCNK9 block conf inactive | Kir21 sel inactive | HEK293 Tl ctr inactive
COc1ccc(CCNC(=O)N2c3ccccc3Sc3ccccc32)cc1	none | KCNK9 block conf inactive | Kir21 sel inactive | HEK293 Tl ctr inactive
Oc1ccc(Br)cc1CNc1cccc2cccnc12	KCNK9 block -13 | KCNK9 block conf 52% | Kir21 sel inactive | HEK293 Tl ctr 40%
COc1cc(CN2CC(=O)N(c3cc(Cl)ccc3C)C2=S)cc(OC)c1OC	none
S=c1[nH]nc(-c2cc3c(s2)-c2ccccc2CC3)o1	KCNQ1 pot 71, hERG rescue 133.6 | KCNK9 block conf inactive | Kir21 sel inactive | HEK293 Tl ctr inactive
COc1ccc(C(=O)NNC(=S)NC(=O)c2cccs2)cc1	KCNK9 block -9.1 | KCNK9 block conf inactive | Kir21 sel inactive | HEK293 Tl ctr inactive
CO/C(N)=C(\C#N)N=Cc1ccccc1Cl	none
O=C(CSc1ccc(Cl)cc1)N1CCN(c2ncc(C(F)(F)F)cc2Cl)CC1	none | KCNK9 block conf inactive | Kir21 sel inactive | HEK293 Tl ctr inactive
CCCCOc1ccc(/C=C/C(=O)NC2=Nc3ccccc3NC(C)=C2C(=O)OCC)cc1OC	none
Fc1ccc(C2c3[nH]c4ccccc4c3CCN2Cc2ccoc2)cc1 (stereo not given)	none | KCNK9 block conf inactive | Kir21 sel inactive | HEK293 Tl ctr inactive
Cc1ccc(-n2c(C)nc3c(cnn3-c3ccc(C)c(C)c3)c2=O)cc1C	none | KCNK9 block conf inactive | Kir21 sel inactive | HEK293 Tl ctr inactive
Cn1c2ccccc2c2cc(/C=N/NC(=O)c3cc(O)ccc3O)ccc21	none
COc1ccccc1-n1c(C)nc2cc(C(=O)NCCN3CCOCC3)ccc21	none
CC(=O)Nc1ccc(CN2CCCC(C(=O)c3ccc(C(F)(F)F)cc3)C2)cc1 (stereo not given)	none
O=C(CN1C(=O)c2ccccc2S1(=O)=O)Nc1cc(S(=O)(=O)N2CCCCC2)ccc1Cl	none (no result: Kir21 inh, KCNK9 block, KCNQ1 pot, hERG rescue, KCNQ1 inh)
O=C(NNC(=O)c1ccccc1O)c1ccc(Cl)c(S(=O)(=O)N2CCCCC2)c1	none
O=Nc1nc2ncccn2c1-c1ccccc1	none (no result: Kir21 inh, KCNK9 block, KCNQ1 pot, hERG rescue, KCNQ1 inh)
Cc1ccc(/C=C/c2nnc(-c3ccc(C)cc3)o2)cc1	none
COc1ccc(C(=O)C2CC2c2ccc3c(c2)OCO3)cc1 (stereo not given)	none | KCNK9 block conf inactive | Kir21 sel inactive | HEK293 Tl ctr 30.0%
Cc1cc(C)cc(NC(=O)CN2CCCN(S(=O)(=O)c3ccc(Br)s3)CC2)c1	KCNK3 inh -10, KCNK9 block -16 | KCNK9 block conf 70% | Kir21 sel inactive | HEK293 Tl ctr 46%
N/C(=N\OC(=O)Cc1ccc(-c2ccccc2)cc1)c1ccncc1	none | KCNK9 block conf 30.0% | Kir21 sel inactive | HEK293 Tl ctr inactive
Cc1ccc(C)c(N2CCN(C(=O)c3ccc(CS(=O)Cc4cccc(Cl)c4)o3)CC2)c1 (stereo not given)	none | KCNK9 block conf inactive | Kir21 sel inactive | HEK293 Tl ctr inactive
O=C1N(Cc2cccc(Cl)c2)C[C@@H]2C[C@@H](c3ccc4nonc4c3)N3CCC[C@@]123	none
Cc1cc(O)c(C(C)C)cc1NC(=O)c1ccc(Cl)cc1	none
CS(=O)(=O)c1nc(S(=O)(=O)c2ccc(Cl)cc2)c(NCc2ccccn2)s1	none
CN1CCN(S(=O)(=O)c2cccc(C(=O)Oc3ccccc3Cl)c2)CC1	none
COc1cccc(OCCOCCOc2ccc(C)cc2[N+](=O)[O-])c1	none | KCNK9 block conf inactive | Kir21 sel inactive | HEK293 Tl ctr inactive
CC(O)CNCc1ccccc1C(F)(F)F (stereo not given)	none
CCOc1ccccc1N1CCN(C(=O)c2cc3cc(OC)ccc3[nH]2)CC1	none | KCNK9 block conf inactive | Kir21 sel inactive | HEK293 Tl ctr inactive
COc1ccc2nc(SCC(=O)Nc3ccc4c(c3)CCC4)[nH]c2c1	none | KCNK9 block conf inactive | Kir21 sel inactive | HEK293 Tl ctr inactive
C=CCCC(=O)Nc1nc(C)c(-c2csc(Nc3cc(OC)ccc3OC)n2)s1	KCNK9 block -8.73 | KCNK9 block conf 56.0% | Kir21 sel inactive | HEK293 Tl ctr 28.5%
COc1cc(OC)c(CN2CCC(Cc3ccccc3)CC2)cc1Br	Kir21 inh -4.8 | KCNK9 block conf inactive | Kir21 sel inactive | HEK293 Tl ctr inactive
O=C(Nc1nc(-c2ccccc2)nc2ccccc12)c1ccc(F)cc1	KCNK9 block -8.4 | KCNK9 block conf 30% | Kir21 sel inactive | HEK293 Tl ctr inactive
C=CC(=O)NCCCc1cc(C(C)(C)C)c(O)c(C(C)(C)C)c1	none | KCNK9 block conf inactive | Kir21 sel inactive | HEK293 Tl ctr inactive
O=C(/C=C/c1ccccc1)NCCSc1ccc(Cl)cc1	none | KCNK9 block conf inactive | Kir21 sel inactive | HEK293 Tl ctr inactive
Cc1c(Cl)cccc1NC(=S)N(Cc1cccnc1)Cc1ccccc1Cl	none
CS(=O)(=O)N1CCN(Cc2ccc([N+](=O)[O-])cc2)CC1	none
CSCCC(NC(=O)c1ccccc1)C(=O)N/N=C(\C)Cc1ccccc1 (stereo not given)	none
Cc1cc(/C=N/Nc2nc(N)ncc2[N+](=O)[O-])c(C)n1-c1cccc(C(F)(F)F)c1	none (no result: KCNK3 inh)
O=C(CSc1nc2c(oc3ccccc32)c(=O)n1CC1CCCO1)NCc1ccc(F)cc1 (stereo not given)	none
COc1cc(C2C(C#N)=C(N)Oc3cc(N(C)C)ccc32)cc2c1OCO2 (stereo not given)	KCNK9 block -8.64 | KCNK9 block conf 33.5% | Kir21 sel inactive | HEK293 Tl ctr 54.5%
CCn1c(COc2cccc(C)c2)nc2ccccc21	none
CCOC(=O)c1cnn(-c2nc(SC)nc3sc4c(c23)CCCC4)c1N	KCNK9 block -16, KCNQ1 pot 12, hERG rescue 9.2 | KCNK9 block conf 66% | Kir21 sel inactive | HEK293 Tl ctr 33%
CC(C)(C)OC(=O)N1CCC(c2c(C(=O)NC3CC3)cnn2-c2ccc(Cl)cc2)CC1	none | KCNK9 block conf inactive | Kir21 sel inactive | HEK293 Tl ctr inactive
COC(=O)Nc1csc2c1NC(=O)CCCC2	none
NNc1nc(-c2ccccc2)c2ccccc2n1	none
Cc1ccc(N(Cc2cc3cccc(C)c3[nH]c2=O)S(=O)(=O)c2ccccc2)c(C)c1	none | KCNK9 block conf inactive | Kir21 sel inactive | HEK293 Tl ctr inactive
